Measured values published in ChEMBL document CHEMBL1139576, “Synthesis and biological evaluation of benzothiazole derivatives as potent antitumor agents” (Bioorg Med Chem Lett, 2005).
Values after ≈ are worked out from the molar mass of the structure shown.

Columns and labels:
[1] = test system: WI-38 VA13; assay: Cytotoxicity against tumorigenic cell line WI-38 VA-13 subline 2RA (VA-13);no cytotoxicity against parental cell line WI-38; type: functional, cell-based; conditions: Homo sapiens
[2] = test system: Mus musculus; assay: In vivo percent inhibitory effect on tumor growth after 11 days against mouse Lewis lung carcinoma xenograft model (LLC) at the dose of 20 mg/kg/shot; (Schedule day=1); type: functional; conditions: 264 h, read-out: TGI
How it was run: (§1)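 Mouse Lewis lung carcinoma was inoculated subcutaneously into BDF1 female mice (n = 6) on day 0. Dosing was iv in 10% DMA/10% HCO60 (polyoxyethylene hydrogenated castor oil 60)/80% saline on the stated schedule. Tumor growth inhibition (%) was based on tumor volume at day 11, with significance by t test (p < 0.05).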

[3] = test system: Mus musculus; assay: Half life time in plasma at a single iv dose of 10 mg/kg
[4] = test system: Mus musculus; assay: In vivo percent inhibitory effect on tumor growth after 11 days against mouse Lewis lung carcinoma xenograft model (LLC) at the dose of 5 mg/kg/shot; (Schedule day=1,4,7); type: functional; conditions: 264 h, read-out: TGI; how it was run: as §1
[5] = test system: Mus musculus; assay: In vivo percent inhibitory effect on tumor growth after 11 days against mouse Lewis lung carcinoma xenograft model (LLC) at the dose of 40 mg/kg/shot; (Schedule day=1,4,7); type: functional; conditions: 264 h, read-out: TGI; how it was run: as §1
[6] = species on record: Mus musculus; assay: Half life time in plasma (concentration); type: functional, organism-based
How it was run: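 Plasma levels were measured in BDF1 female mice after iv administration at 10 mg/kg, with n = 2 and the mean concentration–time profile reported. The plasma half-life was derived from these profiles.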

SMILES | EC50 [1] [µg/mL] | other results
O=C(Nc1nc2ccc(N/C(S)=N/c3ccccc3OC(F)(F)F)cc2s1)C1CCCCC1 | 2.3 (≈ 4.65 µM) | –
N#Cc1ccc(C(=O)Nc2ccc3nc(NC(=O)C4CCCCC4)sc3c2)cc1 | 3.3 (≈ 8.16 µM) | –
C=CCOC(=O)Nc1ccc2nc(NC(=O)C3CCCCC3)sc2c1 | 0.58 (≈ 1.61 µM) | –
COc1cccc(Nc2nc3ccc(NC(=O)c4c(Cl)cccc4Cl)cc3s2)c1 | > 7.2 | –
COc1ccccc1Nc1nc2ccc(NC(=O)c3c(Cl)cccc3Cl)cc2s1 | > 7.2 | –
NCCC(=O)Nc1nc2ccc(NC(=O)c3c(Cl)cccc3Cl)cc2s1 | 5.3 (≈ 12.9 µM) | –
CC(C)COC(=O)Nc1nc2ccc(NC(=O)c3c(Cl)cccc3Cl)cc2s1 | 0.0035 (≈ 0.00798 µM) | –
CCOC(=O)Nc1nc2cc(NC(=O)c3c(Cl)cccc3Cl)ccc2s1 | 2.5 (≈ 6.09 µM) | –
O=C(Nc1ccc2nc(NC(=O)C3CCCCC3)sc2c1)c1ccccc1Oc1ccccc1 | 0.1 (≈ 0.212 µM) | –
O=C(Nc1nc2ccc(NC(=O)c3c(Cl)cccc3Cl)cc2s1)Oc1ccccc1 | 1.1 (≈ 2.4 µM) | –
CC(C)CC(=O)Nc1nc2ccc(NC(=O)c3c(Cl)cccc3Cl)cc2s1 | 0.012 (≈ 0.0284 µM) | –
CCOC(=O)Nc1nc2ccc(NC(=O)c3c(Cl)cccc3Cl)cc2s1 | 0.0026 (≈ 0.00634 µM) | –
COc1ccc(Nc2nc3ccc(NC(=O)c4c(Cl)cccc4Cl)cc3s2)cc1 | 0.87 (≈ 1.96 µM) | –
CC(=O)Nc1nc2ccc(NC(=O)c3c(Cl)cccc3Cl)cc2s1 | 0.6 (≈ 1.58 µM) | –
Cc1cc(C(=O)Nc2ccc3nc(NC(=O)C4CCCCC4)sc3c2)c(C)n1C | > 6.2 | –
CCCCCCNC(=O)Nc1nc2ccc(NC(=O)c3c(Cl)cccc3Cl)cc2s1 | 0.29 (≈ 0.623 µM) | –
Cc1ccc(F)cc1S(=O)(=O)Nc1ccc2nc(NC(=O)C3CCCCC3)sc2c1 | 0.7 (≈ 1.56 µM) | –
Cc1cccc(C)c1NC(=O)Nc1ccc2nc(NC(=O)C3CCCCC3)sc2c1 | 0.56 (≈ 1.33 µM) | –
O=C(O)CCC(=O)Nc1nc2ccc(NC(=O)c3c(Cl)cccc3Cl)cc2s1 | > 6.6 | –
Cc1ccccc1C(=O)Nc1ccc2nc(NC(=O)C3CCCCC3)sc2c1 | 0.085 (≈ 0.216 µM) | –
O=C(Nc1ccc2nc(NC(=O)C3CC3)sc2c1)c1c(Cl)cccc1Cl | 0.013 (≈ 0.032 µM) | inhibition in vivo at 20 mg/kg [2]: 68%; T1/2 [3]: 3.29 h; inhibition in vivo at 5 mg/kg [4]: 63%

SMILES | EC50 [1] [µg/mL] | other results
O=C(NCCc1ccccc1)Nc1ccc2nc(NC(=O)C3CCCCC3)sc2c1 | 0.7 (≈ 1.66 µM) | –
CCC(C)(C)C(=O)Nc1ccc2nc(NC(=O)C3CCCCC3)sc2c1 | 1 (≈ 2.68 µM) | –
O=C(Nc1nc2ccc(NC(=O)C3CCCO3)cc2s1)C1CCCCC1 (stereo not drawn) | 1.3 (≈ 3.48 µM) | –
Cn1nccc1C(=O)Nc1ccc2nc(NC(=O)C3CCCCC3)sc2c1 | 0.58 (≈ 1.51 µM) | –
Cc1nc(C)c(C(=O)Nc2ccc3nc(NC(=O)C4CCCCC4)sc3c2)s1 | 0.39 (≈ 0.941 µM) | –
Cc1cc(C(=O)Nc2ccc3nc(NC(=O)C4CCCCC4)sc3c2)n(C)n1 | 0.12 (≈ 0.302 µM) | –
O=C(Nc1ccc2nc(NC(=O)C3CCCCC3)sc2c1)c1ccccc1Cl | 0.025 (≈ 0.0604 µM) | –
CCCC(=O)Nc1nc2ccc(NC(=O)c3c(Cl)cccc3Cl)cc2s1 | 0.01 (≈ 0.0245 µM) | –
O=C(Nc1ccc2nc(NC(=O)C3CCCCC3)sc2c1)c1ccc(Cl)cc1Cl | > 4 | –
O=C(Nc1nc2ccc(NC(=S)Nc3ccc4c(c3)OCCO4)cc2s1)C1CCCCC1 | 1.6 (≈ 3.41 µM) | –
CCNC(=O)Nc1nc2ccc(NC(=O)c3c(Cl)cccc3Cl)cc2s1 | 0.032 (≈ 0.0782 µM) | –
CCCCCCCC(=O)Nc1nc2ccc(NC(=O)c3c(Cl)cccc3Cl)cc2s1 | 0.18 (≈ 0.388 µM) | –
O=C(Nc1ccc2nc(NC(=O)C3CCCCC3)sc2c1)c1ccc(Br)cc1 | > 4 | –
CCCCCNc1nc2ccc(NC(=O)c3c(Cl)cccc3Cl)cc2s1 | 0.27 (≈ 0.661 µM) | –
CCCCOc1ccc(S(=O)(=O)Nc2ccc3nc(NC(=O)C4CCCCC4)sc3c2)cc1 | 0.75 (≈ 1.54 µM) | –
O=C(NCc1ccccc1)Nc1nc2ccc(NC(=O)c3c(Cl)cccc3Cl)cc2s1 | 0.15 (≈ 0.318 µM) | –
CC(C)OC(=O)Nc1nc2ccc(NC(=O)c3c(Cl)cccc3Cl)cc2s1 | 0.0026 (≈ 0.00613 µM) | –
Cc1[nH][n+](C)c(C)c1C(=O)Nc1ccc2nc(NC(=O)C3CCCCC3)sc2c1 | 0.012 | –
Cn1ncc([N+](=O)[O-])c1C(=O)Nc1ccc2nc(NC(=O)C3CCCCC3)sc2c1 | 0.026 (≈ 0.0607 µM) | inhibition in vivo at 40 mg/kg [5]: 15%
CCCCNC(=O)Nc1nc2ccc(NC(=O)c3c(Cl)cccc3Cl)cc2s1 | 0.028 (≈ 0.064 µM) | –
COC(=O)Nc1nc2ccc(NC(=O)c3c(Cl)cccc3Cl)cc2s1 | 0.0095 (≈ 0.024 µM) | –

SMILES | EC50 [1] [µg/mL] | other results
COc1ccc(C(=O)Nc2ccc3nc(NC(=O)C4CCCCC4)sc3c2)cc1 | 4.9 (≈ 12 µM) | –
O=C(Nc1ccc2nc(NC(=O)C3CCCCC3)sc2c1)c1ccccc1C(F)(F)F | 0.024 (≈ 0.0536 µM) | –
O=C(Nc1ccc2nc(NC(=O)C3CCCCC3)sc2c1)c1cccnc1Cl | 0.075 (≈ 0.181 µM) | –
CC(=O)Nc1ccc2nc(NC(=O)C3CCCCC3)sc2c1 | 2.7 (≈ 8.51 µM) | –
N#Cc1cccc(C(=O)Nc2ccc3nc(NC(=O)C4CCCCC4)sc3c2)c1 | 0.52 (≈ 1.29 µM) | –
CCCOC(=O)Nc1nc2ccc(NC(=O)c3c(Cl)cccc3Cl)cc2s1 | 0.0025 (≈ 0.00589 µM) | –
O=C(Nc1ccc2nc(NC(=O)C3CCCCC3)sc2c1)c1c(F)cccc1C(F)(F)F | 0.032 (≈ 0.0687 µM) | –
Cc1coc(C)c1C(=O)Nc1ccc2nc(NC(=O)C3CCCCC3)sc2c1 | 2.7 (≈ 6.79 µM) | –
O=C(Nc1ccc2nc(NC(=O)C3CCCCC3)sc2c1)c1c(Cl)cccc1Cl | 0.015 (≈ 0.0335 µM) | inhibition in vivo at 40 mg/kg [5]: 35%; T1/2 [6]: 1.1 h
CC(C)NC(=O)Nc1nc2ccc(NC(=O)c3c(Cl)cccc3Cl)cc2s1 | 0.03 (≈ 0.0709 µM) | –
Cc1ccc(C(=O)Nc2ccc3nc(NC(=O)C4CCCCC4)sc3c2)cc1 | 5.1 (≈ 13 µM) | –
CCCC(C)C(=O)Nc1ccc2nc(NC(=O)C3CCCCC3)sc2c1 (stereo not drawn) | 0.14 (≈ 0.375 µM) | –
COCCOC(=O)Nc1nc2ccc(NC(=O)c3c(Cl)cccc3Cl)cc2s1 | 0.011 (≈ 0.025 µM) | –
O=C(Nc1ccc2nc(NCC3CCCCC3)sc2c1)c1c(Cl)cccc1Cl | 4.3 (≈ 9.9 µM) | –
O=C(Nc1ccc2nc(NC(=O)C3CCCCC3)sc2c1)c1cccc(Oc2ccccc2)c1 | > 4 | –
CC(C)(C)OC(=O)Nc1nc2ccc(NC(=O)c3c(Cl)cccc3Cl)cc2s1 | 0.027 (≈ 0.0616 µM) | –
O=C(Nc1ccc2nc(NC(=O)C3CCCCC3)sc2c1)c1cccc(F)c1 | 0.64 (≈ 1.61 µM) | –
O=C(Nc1ccc2nc(NC(=O)C3CCC3)sc2c1)c1c(Cl)cccc1Cl | 0.013 (≈ 0.0309 µM) | –
O=C(Nc1ccc2nc(NC(=O)C3CCCCC3)sc2c1)c1ccccc1F | 0.14 (≈ 0.352 µM) | –
CC(C)COC(=O)Nc1ccc2nc(NC(=O)C3CCCCC3)sc2c1 | 0.72 (≈ 1.92 µM) | –
